Assay results reported in the M2OR odorant receptor database.
Changes are numbered by the printed parent chain.

Key:
Settings in all cases: stereoisomer not certain
OR11H12 (Homo sapiens) = molecular target: T1, OR11H12 (Homo sapiens) (UniProt B2RN74)
T1 sequence (whole entry): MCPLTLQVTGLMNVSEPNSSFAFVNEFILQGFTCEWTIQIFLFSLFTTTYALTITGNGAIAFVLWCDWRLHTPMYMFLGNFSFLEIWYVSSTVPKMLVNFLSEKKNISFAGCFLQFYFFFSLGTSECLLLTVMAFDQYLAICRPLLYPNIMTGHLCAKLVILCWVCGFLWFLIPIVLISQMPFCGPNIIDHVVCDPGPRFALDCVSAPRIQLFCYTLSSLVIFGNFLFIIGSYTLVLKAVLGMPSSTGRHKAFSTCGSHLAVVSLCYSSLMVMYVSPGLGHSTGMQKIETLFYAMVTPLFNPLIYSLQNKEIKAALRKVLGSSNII
In short: (§1)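 Assay methods differ from source to source, frequently being transient luciferase assays in mammalian cell lines. For each receptor–molecule pair, the label responsive (active) applies when the original authors judged the measured signal statistically different from baseline, and non-responsive (inactive) applies otherwise.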

OR11H2 (Homo sapiens) = molecular target: T2, OR11H2 (Homo sapiens) (UniProt Q8NH07)
T2 sequence (whole entry): T1 sequence (whole entry) with Q7H, T33S, T49I, W68R, C156Y, M181K, R199L, S269P
In short: as §1

OR11H4 (Homo sapiens) = molecular target: T3, OR11H4 (Homo sapiens) (UniProt Q8NGC9)
T3 sequence (whole entry): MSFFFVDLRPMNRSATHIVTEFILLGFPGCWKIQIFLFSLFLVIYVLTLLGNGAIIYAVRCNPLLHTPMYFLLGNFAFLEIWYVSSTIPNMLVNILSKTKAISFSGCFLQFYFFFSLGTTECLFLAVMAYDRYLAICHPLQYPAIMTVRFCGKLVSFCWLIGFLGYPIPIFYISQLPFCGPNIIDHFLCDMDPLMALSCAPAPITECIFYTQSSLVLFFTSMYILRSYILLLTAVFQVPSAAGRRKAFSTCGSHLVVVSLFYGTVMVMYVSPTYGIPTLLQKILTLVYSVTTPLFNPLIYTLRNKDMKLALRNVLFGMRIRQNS
In short: as §1

OR11H6 (Homo sapiens) = molecular target: T4, OR11H6 (Homo sapiens) (UniProt Q8NGC7)
T4 sequence (whole entry): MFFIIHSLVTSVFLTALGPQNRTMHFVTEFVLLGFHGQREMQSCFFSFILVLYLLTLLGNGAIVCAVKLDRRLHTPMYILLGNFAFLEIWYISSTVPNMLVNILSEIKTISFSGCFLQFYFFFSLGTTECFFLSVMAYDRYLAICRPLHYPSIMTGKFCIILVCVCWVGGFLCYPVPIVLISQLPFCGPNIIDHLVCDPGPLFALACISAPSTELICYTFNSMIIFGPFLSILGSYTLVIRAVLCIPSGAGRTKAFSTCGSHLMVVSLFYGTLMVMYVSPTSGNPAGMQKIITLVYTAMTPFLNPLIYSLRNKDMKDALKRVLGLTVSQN
In short: as §1

OR11L1 (Homo sapiens) = molecular target: T5, OR11L1 (Homo sapiens) (UniProt Q8NGX0)
T5 sequence (whole entry): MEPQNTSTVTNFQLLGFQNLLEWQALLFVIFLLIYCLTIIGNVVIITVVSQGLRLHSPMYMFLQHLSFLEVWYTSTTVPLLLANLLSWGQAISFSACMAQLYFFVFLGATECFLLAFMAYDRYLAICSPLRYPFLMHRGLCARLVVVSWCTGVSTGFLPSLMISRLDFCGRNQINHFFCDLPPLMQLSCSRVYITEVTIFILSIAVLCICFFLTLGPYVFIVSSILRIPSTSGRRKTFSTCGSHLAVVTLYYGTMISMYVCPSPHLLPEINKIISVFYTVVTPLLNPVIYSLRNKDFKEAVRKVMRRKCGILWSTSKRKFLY
In short: as §1

OR12D2 (Homo sapiens) = molecular target: T6, OR12D2 (Homo sapiens) (UniProt P58182)
T6 sequence (whole entry): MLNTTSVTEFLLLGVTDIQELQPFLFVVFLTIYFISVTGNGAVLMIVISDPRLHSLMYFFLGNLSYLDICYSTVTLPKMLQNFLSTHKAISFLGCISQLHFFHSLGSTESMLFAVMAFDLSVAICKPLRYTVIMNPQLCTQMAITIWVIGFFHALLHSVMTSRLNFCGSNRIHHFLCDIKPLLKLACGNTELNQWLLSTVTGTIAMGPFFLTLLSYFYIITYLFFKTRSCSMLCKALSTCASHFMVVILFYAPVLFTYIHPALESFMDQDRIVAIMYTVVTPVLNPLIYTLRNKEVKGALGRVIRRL
In short: as §1

OR12D3 (Homo sapiens) = molecular target: T7, OR12D3 (Homo sapiens) (UniProt Q9UGF7)
T7 sequence (whole entry): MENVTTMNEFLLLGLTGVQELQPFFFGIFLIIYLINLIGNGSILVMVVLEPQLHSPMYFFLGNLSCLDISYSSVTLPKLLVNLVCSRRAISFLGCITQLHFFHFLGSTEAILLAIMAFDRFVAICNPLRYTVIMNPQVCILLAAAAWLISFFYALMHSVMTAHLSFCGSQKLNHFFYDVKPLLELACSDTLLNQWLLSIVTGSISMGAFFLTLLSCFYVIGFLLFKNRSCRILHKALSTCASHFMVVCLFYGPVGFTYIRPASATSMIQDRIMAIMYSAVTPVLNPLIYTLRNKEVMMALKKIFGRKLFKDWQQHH
In short: as §1

OR13A1 (Homo sapiens) = molecular target: T8, OR13A1 (Homo sapiens) (UniProt Q8NGR1)
T8 sequence (whole entry): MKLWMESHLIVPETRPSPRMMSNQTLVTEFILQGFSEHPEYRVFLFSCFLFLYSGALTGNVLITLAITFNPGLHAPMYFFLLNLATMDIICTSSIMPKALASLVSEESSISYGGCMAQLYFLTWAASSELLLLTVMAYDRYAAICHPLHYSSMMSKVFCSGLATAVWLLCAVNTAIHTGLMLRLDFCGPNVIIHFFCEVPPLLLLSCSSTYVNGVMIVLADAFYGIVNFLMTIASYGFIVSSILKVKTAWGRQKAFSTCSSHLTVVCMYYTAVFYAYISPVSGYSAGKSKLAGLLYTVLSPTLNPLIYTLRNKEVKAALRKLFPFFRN
In short: as §1

OR13C2 (Homo sapiens) = molecular target: T9, OR13C2 (Homo sapiens) (UniProt Q8NGS9)
T9 sequence (whole entry): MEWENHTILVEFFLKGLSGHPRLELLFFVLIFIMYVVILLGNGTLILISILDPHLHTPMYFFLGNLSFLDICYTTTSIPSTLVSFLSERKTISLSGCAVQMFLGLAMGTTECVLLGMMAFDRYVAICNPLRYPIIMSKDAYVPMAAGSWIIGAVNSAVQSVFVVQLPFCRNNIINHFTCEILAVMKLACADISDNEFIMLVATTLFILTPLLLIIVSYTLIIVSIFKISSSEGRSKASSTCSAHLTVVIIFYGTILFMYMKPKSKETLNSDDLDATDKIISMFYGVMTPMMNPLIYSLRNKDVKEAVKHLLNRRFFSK
In short: as §1

OR13C3 (Homo sapiens) = molecular target: T10, OR13C3 (Homo sapiens) (UniProt Q8NGS6)
T10 sequence (whole entry): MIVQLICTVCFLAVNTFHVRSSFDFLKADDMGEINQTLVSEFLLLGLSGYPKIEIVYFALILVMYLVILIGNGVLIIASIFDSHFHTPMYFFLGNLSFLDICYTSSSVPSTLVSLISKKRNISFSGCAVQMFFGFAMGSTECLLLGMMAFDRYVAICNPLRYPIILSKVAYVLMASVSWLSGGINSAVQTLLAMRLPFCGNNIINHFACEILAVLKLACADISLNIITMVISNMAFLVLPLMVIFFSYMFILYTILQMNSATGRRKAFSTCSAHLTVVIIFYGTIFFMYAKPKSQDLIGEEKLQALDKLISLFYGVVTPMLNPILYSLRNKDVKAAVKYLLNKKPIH
In short: as §1

OR13C4 (Homo sapiens) = molecular target: T11, OR13C4 (Homo sapiens) (UniProt Q8NGS5)
T11 sequence (whole entry): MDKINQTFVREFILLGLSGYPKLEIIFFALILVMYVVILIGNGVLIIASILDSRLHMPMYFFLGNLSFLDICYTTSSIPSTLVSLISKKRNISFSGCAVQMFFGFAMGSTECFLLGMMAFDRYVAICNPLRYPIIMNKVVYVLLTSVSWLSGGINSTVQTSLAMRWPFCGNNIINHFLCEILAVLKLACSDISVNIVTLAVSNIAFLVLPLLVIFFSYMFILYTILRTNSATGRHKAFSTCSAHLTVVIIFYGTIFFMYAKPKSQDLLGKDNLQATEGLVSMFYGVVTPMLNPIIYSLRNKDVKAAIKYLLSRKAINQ
In short: as §1

OR13C5 (Homo sapiens) = molecular target: T12, OR13C5 (Homo sapiens) (UniProt Q8NGS8)
T12 sequence (whole entry): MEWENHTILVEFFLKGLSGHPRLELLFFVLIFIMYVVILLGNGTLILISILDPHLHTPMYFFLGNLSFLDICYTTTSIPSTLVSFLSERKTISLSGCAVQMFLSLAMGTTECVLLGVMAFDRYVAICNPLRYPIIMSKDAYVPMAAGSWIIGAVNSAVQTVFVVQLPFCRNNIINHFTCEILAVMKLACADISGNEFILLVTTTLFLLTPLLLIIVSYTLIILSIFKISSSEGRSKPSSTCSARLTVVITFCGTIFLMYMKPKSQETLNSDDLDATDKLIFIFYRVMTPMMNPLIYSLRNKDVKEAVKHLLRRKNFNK
In short: as §1

OR13C8 (Homo sapiens) = molecular target: T13, OR13C8 (Homo sapiens) (UniProt Q8NGS7)
T13 sequence (whole entry): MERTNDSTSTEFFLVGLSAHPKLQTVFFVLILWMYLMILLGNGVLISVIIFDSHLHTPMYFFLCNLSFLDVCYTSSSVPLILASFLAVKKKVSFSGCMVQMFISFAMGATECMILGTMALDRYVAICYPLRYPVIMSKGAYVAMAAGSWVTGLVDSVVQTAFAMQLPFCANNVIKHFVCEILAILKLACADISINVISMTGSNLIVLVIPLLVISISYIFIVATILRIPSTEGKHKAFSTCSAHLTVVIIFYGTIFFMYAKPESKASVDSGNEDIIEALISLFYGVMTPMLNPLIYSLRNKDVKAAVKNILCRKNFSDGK
In short: as §1

OR13C9 (Homo sapiens) = molecular target: T14, OR13C9 (Homo sapiens) (UniProt Q8NGT0)
T14 sequence (whole entry): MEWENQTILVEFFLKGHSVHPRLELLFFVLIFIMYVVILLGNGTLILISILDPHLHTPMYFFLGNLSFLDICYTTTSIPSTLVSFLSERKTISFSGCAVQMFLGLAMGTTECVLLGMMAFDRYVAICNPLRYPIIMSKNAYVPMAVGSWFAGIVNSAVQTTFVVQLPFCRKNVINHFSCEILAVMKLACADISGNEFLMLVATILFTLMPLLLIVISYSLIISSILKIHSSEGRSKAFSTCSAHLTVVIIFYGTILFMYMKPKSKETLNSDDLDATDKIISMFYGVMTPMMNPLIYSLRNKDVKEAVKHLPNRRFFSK
In short: as §1

OR13D1 (Homo sapiens) = molecular target: T15, OR13D1 (Homo sapiens) (UniProt Q8NGV5)
T15 sequence (whole entry): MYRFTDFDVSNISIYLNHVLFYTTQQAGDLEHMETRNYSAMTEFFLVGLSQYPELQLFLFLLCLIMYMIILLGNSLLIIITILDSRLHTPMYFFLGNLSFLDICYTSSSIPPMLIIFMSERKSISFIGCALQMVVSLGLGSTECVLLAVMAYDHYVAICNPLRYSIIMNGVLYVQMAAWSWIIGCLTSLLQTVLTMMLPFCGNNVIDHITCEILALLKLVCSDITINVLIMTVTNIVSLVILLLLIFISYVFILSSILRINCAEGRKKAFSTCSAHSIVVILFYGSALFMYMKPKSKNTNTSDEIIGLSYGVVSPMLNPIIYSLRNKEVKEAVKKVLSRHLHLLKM
In short: as §1

OR13F1 (Homo sapiens) = molecular target: T16, OR13F1 (Homo sapiens) (UniProt Q8NGS4)
T16 sequence (whole entry): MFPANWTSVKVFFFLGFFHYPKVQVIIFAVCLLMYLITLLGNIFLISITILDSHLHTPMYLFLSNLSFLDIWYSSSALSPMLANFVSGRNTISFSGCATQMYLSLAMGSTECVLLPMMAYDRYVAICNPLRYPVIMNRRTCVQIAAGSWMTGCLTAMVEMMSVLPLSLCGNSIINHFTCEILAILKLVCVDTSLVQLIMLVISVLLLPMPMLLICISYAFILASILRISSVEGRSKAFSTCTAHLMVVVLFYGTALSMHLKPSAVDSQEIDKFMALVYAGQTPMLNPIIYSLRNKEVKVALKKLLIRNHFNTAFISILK
In short: as §1

OR13G1 (Homo sapiens) = molecular target: T17, OR13G1 (Homo sapiens) (UniProt Q8NGZ3)
T17 sequence (whole entry): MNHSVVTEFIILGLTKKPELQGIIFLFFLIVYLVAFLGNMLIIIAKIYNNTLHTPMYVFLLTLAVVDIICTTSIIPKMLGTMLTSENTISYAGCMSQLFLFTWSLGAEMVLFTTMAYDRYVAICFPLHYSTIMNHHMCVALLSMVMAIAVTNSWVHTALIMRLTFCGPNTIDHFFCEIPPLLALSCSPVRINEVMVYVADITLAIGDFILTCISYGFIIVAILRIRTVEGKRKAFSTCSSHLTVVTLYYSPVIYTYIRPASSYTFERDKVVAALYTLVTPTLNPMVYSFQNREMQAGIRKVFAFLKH
In short: as §1

| Structure (SMILES) | odorant receptor agonist call (OR11H12 (Homo sapiens)) | odorant receptor agonist call (OR11H2 (Homo sapiens)) | odorant receptor agonist call (OR11H4 (Homo sapiens)) | odorant receptor agonist call (OR11H6 (Homo sapiens)) | odorant receptor agonist call (OR11L1 (Homo sapiens)) | odorant receptor agonist call (OR12D2 (Homo sapiens)) | odorant receptor agonist call (OR12D3 (Homo sapiens)) | odorant receptor agonist call (OR13A1 (Homo sapiens)) | odorant receptor agonist call (OR13C2 (Homo sapiens)) | odorant receptor agonist call (OR13C3 (Homo sapiens)) | odorant receptor agonist call (OR13C4 (Homo sapiens)) | odorant receptor agonist call (OR13C5 (Homo sapiens)) | odorant receptor agonist call (OR13C8 (Homo sapiens)) | odorant receptor agonist call (OR13C9 (Homo sapiens)) | odorant receptor agonist call (OR13D1 (Homo sapiens)) | odorant receptor agonist call (OR13F1 (Homo sapiens)) | odorant receptor agonist call (OR13G1 (Homo sapiens)) |
| --- | --- | --- | --- | --- | --- | --- | --- | --- | --- | --- | --- | --- | --- | --- | --- | --- | --- |
| O=c1ccc2ccccc2o1 | active |  |  |  |  |  |  |  |  |  |  |  |  |  |  |  |  |
| CCC1OC(=O)C(O)=C1C (centres undefined) | inactive | inactive | inactive | inactive | inactive | inactive | inactive | inactive | inactive | inactive | inactive | inactive | inactive | inactive | inactive | inactive | inactive |
| CC(CO)CS (centres undefined) |  | inactive | inactive | inactive | inactive | inactive | inactive | inactive | inactive | inactive | inactive | active | inactive | inactive | inactive | inactive | inactive |
